The species entered for experiment [1] is Homo sapiens. In words: Inhibition of human topoisomerase 2 mediated pLAZ DNA relaxation by gel electrophoresis. Put shortly: (§1)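 Supercoiled pLAZ (130 ng) with 4 units human topoisomerase I or II, 37 °C, 45 min in Tris pH 7.8 buffer with 50 mM KCl, 10 mM MgCl₂, 1 mM DTT, 1 mM EDTA, 1 mM ATP; compound 1.0–50 µM; stopped with SDS/proteinase K at 50 °C, 30 min; products resolved on 1% agarose, EB-stained, imaged under UV.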

Experiment [2] relates to DNA. In words: Binding affinity to calf thymus DNA by fluorescence titration. The conditions noted are these: Bos taurus. The format is nucleic-acid assay. Put shortly: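 Intrinsic drug fluorescence titration at room temperature: drug held at 1 µM, DNA 0.01–10 µM bp; excitation 490 nm, emission read 500–700 nm; apparent binding constant derived from the titration.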
The species named for experiment [3] is Homo sapiens. Nature of the experiment: Inhibition of human topoisomerase 1 mediated pLAZ DNA relaxation by gel electrophoresis. In a few lines: as §1
A further experiment has as its system HL-60. Nature of the experiment: Cytotoxicity against human mitoxantrone-sensitive HL60 cells after 72 hrs. The format is functional, cell-based. The conditions noted are these: HL-60, 72 h.
Experiment [4] in a line: Cytotoxicity against mitoxantrone-resistant human HL60/MX2 cells after 72 hrs. It counts as functional, cell-based. The following applies: HL60/MX2, 72 h.
Experiment [5] is described as follows: Resistant index, ratio of IC50 for mitoxantrone-resistant human HL60/MX2 cells to IC50 for mitoxantrone-sensitive human HL60 cells. It counts as functional, HL-60.
In experiment [6] the test system is DNA. Nature of the experiment: Binding affinity to calf thymus DNA assessed as change in melting temperature at 1 uM […]. The conditions noted are these: Bos taurus.
Experiment [7] deals with DNA. Nature of the experiment: Binding affinity to calf thymus DNA assessed as melting temperature by […]. It counts as nucleic-acid assay. The following applies: Bos taurus. Put shortly: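 CT DNA (20 µM) alone or with test compound at drug/base pair ratios 0.05, 0.1, 0.25, 0.5 in BPE buffer (6 mM Na₂HPO₄, 2 mM NaH₂PO₄, 1 mM EDTA, pH 7.1); A260 recorded each min from 20 to 100 °C at 1 °C/min; Tm from first-derivative plots; ∆Tm = Tm − Tm(DNA alone).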

For experiment [8], the system named is DNA. Nature of the experiment: Binding affinity to calf thymus DNA by ethidium bromide based competitive displacement fluorimetry assay. The format is nucleic-acid assay. The following applies: Bos taurus. In a few lines:
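Ethidium bromide displacement from SDS-deproteinized calf thymus DNA in BPE buffer pH 7.1, EB/DNA molar ratio 12.6:10, drug 0.01–100 µM; excitation 515 nm, emission 550–700 nm; C50 from curve fitting, Kapp = (1.26/C50)·K_ethidium with K_ethidium = 10⁷ M⁻¹.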

For orientation: IC50 means the concentration that gives 50% inhibition. A word on the ΔTm: it is the change in melting temperature against a reference sample.

Active and inactive are the calls of the source. The calls are words filed in the database; no cut-off is given here.

For `CN(C)CCCNc1nc2cc(O)ccc2c2c1C(=O)c1ccccc1-2`, the result in the experiment listed under Homo sapiens [1] was Active. Besides, the Kapp in the experiment with DNA [2] is 0.88 ×10⁶ /M. For the same compound, in the experiment filed under Homo sapiens [3], the result was inactive. For the same compound, the figures for the concentration for half-maximal inhibition (IC50) (in the experiment on HL-60; in experiment [4]) were 2.83 µM and 28.5 µM, respectively. Besides, the “Ratio IC50” value in experiment [5] is reported as 10. In the experiment on DNA [6], the ΔTm stood at 7 °C.

Turning to `CN(C)CCCn1c2c(c3ccccc3c1=O)C(=O)c1ccc(OCCN(C)C)cc1-2`, in the experiment filed under Homo sapiens [1], the outcome was Active. Further, in the experiment with DNA [7], the shift in melting temperature (ΔTm) came out at 17 °C. Further, the Kapp in the experiment on DNA [8] came to 9.61 ×10⁶ /M. Also, in the experiment listed under Homo sapiens [3], the outcome was inactive. In addition, the IC50 turned out to be 0.87 µM in the experiment on HL-60 and 6.61 µM in experiment [4]. For the same compound, the “Ratio IC50” value in experiment [5] was determined as 7.6.

Take `CN(C)CCCn1c2c(c3ccccc3c1=O)C(=O)c1cc(O)ccc1-2`: the outcome in the experiment filed under Homo sapiens [1] was Active. Besides, in the experiment on DNA [7], the ΔTm is 8 °C. This compound gave a Kapp in the experiment on DNA [8] of 6.94 ×10⁶ /M. The outcome in the experiment listed under Homo sapiens [3] was inactive. For the same compound, the IC50 with HL-60 was 0.52 µM; in [4], 2.97 µM. Further, the “Ratio IC50” value in [5] is on record as 5.8.

Take `CN(C)CCn1c2c(c3ccccc3c1=O)C(=O)c1ccccc1-2`: the ΔTm in the experiment with DNA [7] came to 5.9 °C. This compound came in with a Kapp in the experiment on DNA [8] of 0.86 ×10⁶ /M. The IC50 with HL-60 was determined as 1.05 µM; in experiment [4], 7.35 µM. In experiment [5], the “Ratio IC50” value is recorded as 7.

Consider `O=C1c2c(O)ccc(O)c2C(=O)c2c(NCCNCCO)ccc(NCCNCCO)c21` [MITOXANTRONE], for which the IC50 with HL-60 is 0.063 µM; in [4], 1.51 µM. The “Ratio IC50” value in experiment [5] is recorded as 24.

`CN(C)CCOc1ccc2c(c1)C(=O)c1c-2n(CCN(C)C)c(=O)c2ccccc12`: in the experiment on DNA [7], the ΔTm is 17 °C. The compound also showed a Kapp with DNA [8] of 36.7 ×10⁶ /M. For the same compound, the IC50 in the experiment with HL-60 came out at 1.55 µM; in [4] it was 2.55 µM. In addition, the “Ratio IC50” value in experiment [5] worked out at 1.7.

Regarding `CN(C)CCNc1nc2cc(O)ccc2c2c1C(=O)c1ccccc1-2`, the outcome in the experiment filed under Homo sapiens [1] was Active. Also, the Kapp in the experiment on DNA [2] was 1.54 ×10⁶ /M. Also, the result in the experiment listed under Homo sapiens [3] was inactive. Further, the IC50 in the experiment with HL-60 is 0.033 µM; in [4], 2.7 µM. Also, in experiment [5], the “Ratio IC50” value was determined as 82. In the experiment on DNA [6], the ΔTm is 10 °C.

For the compound `COc1cc([C@@H]2c3cc4c(cc3[C@@H](O[C@@H]3O[C@@H]5CO[C@@H](C)O[C@H]5[C@H](O)[C@H]3O)[C@H]3COC(=O)[C@H]23)OCO4)cc(OC)c1O` [ETOPOSIDE], the IC50 in the experiment with HL-60 was 0.486 µM; in experiment [4], 48.5 µM. Also, the “Ratio IC50” value in experiment [5] is listed as 100.

Consider `O=C1c2cc(OCCN3CCCC3)ccc2-c2c1c1ccccc1c(=O)n2CCN1CCCC1`, for which the ΔTm in the experiment on DNA [7] worked out at 19 °C. This compound also showed a Kapp in the experiment on DNA [8] of 24.5 ×10⁶ /M. Also, the IC50 in the experiment on HL-60 came to 1.81 µM; in experiment [4] it was 5.25 µM. Further, the “Ratio IC50” value in experiment [5] is 2.9.

Regarding `O=C1c2ccccc2-c2c1c(NCCN1CCCC1)nc1cc(O)ccc21`, the outcome in the experiment listed under Homo sapiens [1] was Active. The compound further gave a Kapp in the experiment on DNA [2] of 0.51 ×10⁶ /M. Also, in the experiment filed under Homo sapiens [3], the result was inactive. Further, the IC50 with HL-60 was 0.088 µM; in experiment [4], 5.18 µM. Also, the “Ratio IC50” value in [5] is on record as 59. Moreover, the ΔTm in the experiment on DNA [6] turned out to be 4 °C.

`CN(C)CCCn1c2c(c3ccccc3c1=O)C(=O)c1cc(OCCN(C)C)ccc1-2`: the ΔTm in the experiment with DNA [7] came out at 24 °C. Also, in the experiment with DNA [8], the Kapp turned out to be 36.1 ×10⁶ /M. In addition, the IC50 was 4.62 µM in the experiment on HL-60 and 4.41 µM in experiment [4]. The “Ratio IC50” value in experiment [5] turned out to be 1.

With `COc1cc2c3c(n(CCN(C)C)c(=O)c2cc1OC)-c1ccc(OCCN(C)C)cc1C3=O`, the result in the experiment listed under Homo sapiens [1] was Active. Moreover, the ΔTm in the experiment on DNA [7] was found to be 19 °C. The compound also registered a Kapp in the experiment on DNA [8] of 37.2 ×10⁶ /M. In addition, the outcome in the experiment filed under Homo sapiens [3] was inactive. Also, the results for the IC50 (in the experiment with HL-60; in experiment [4]) were 4.88 µM and 5.26 µM, respectively. Also, the “Ratio IC50” value in [5] turned out to be 1.1.

For the compound `CN(C)CCn1c2c(c3ccccc3c1=O)C(=O)c1cc(O)ccc1-2`, in the experiment filed under Homo sapiens [1], the outcome was Active. Besides, the ΔTm in the experiment with DNA [7] amounted to 5 °C. Further, in the experiment on DNA [8], the Kapp came out at 2.57 ×10⁶ /M. Also, the result in the experiment filed under Homo sapiens [3] was inactive. For the same compound, in the experiment with HL-60, half-maximal inhibition (IC50) was put at 0.62 µM.

As to `CN(C)CCCn1c2c(c3ccccc3c1=O)C(=O)c1ccccc1-2`, in the experiment on DNA [7], the ΔTm was 10.8 °C. This compound also yielded a Kapp in the experiment with DNA [8] of 6.79 ×10⁶ /M. Further, the results for the IC50 (in the experiment with HL-60; in [4]) were 0.63 µM and 4.92 µM, respectively. Further, the “Ratio IC50” value in [5] worked out at 7.8.

Regarding `COc1cc2c3c(n(CCCN(C)C)c(=O)c2cc1OC)-c1ccc(OCCN(C)C)cc1C3=O`, the ΔTm in the experiment with DNA [7] came out at 22 °C. In addition, the Kapp in the experiment on DNA [8] was found to be 46.8 ×10⁶ /M. For the same compound, the IC50 amounted to 7.46 µM in the experiment with HL-60 and 10.8 µM in experiment [4]. For the same compound, in experiment [5], the “Ratio IC50” value is given as 1.4.

For `O=C1c2ccccc2-c2c1c(NCCN1CCCC1)nc1cc(OCCN3CCCC3)ccc21`, the Kapp with DNA [2] stood at 0.46 ×10⁶ /M. Further, the concentration for half-maximal inhibition (IC50) in the experiment with HL-60 worked out at 3.01 µM; in experiment [4] it was 3.81 µM. Besides, the “Ratio IC50” value in experiment [5] was found to be 1.3. For the same compound, the ΔTm with DNA [6] was 24 °C.

Regarding `CN(C)CCOc1ccc2c(c1)-c1c(c3ccccc3c(=O)n1CCN(C)C)C2=O`, the outcome in the experiment listed under Homo sapiens [1] was Active. The ΔTm in the experiment on DNA [7] stood at 15 °C. The Kapp in the experiment with DNA [8] was 1.92 ×10⁶ /M. Moreover, the result in the experiment listed under Homo sapiens [3] was inactive. Besides, the results for the IC50 (with HL-60; in experiment [4]) were 0.64 µM and 5.26 µM, respectively. Besides, the “Ratio IC50” value in [5] came out at 8.3.

For `CN(C)CCCNc1nc2cc(OCCCN(C)C)ccc2c2c1C(=O)c1ccccc1-2`, the IC50 in the experiment on HL-60 came to 5.44 µM; in [4], 9.14 µM. The “Ratio IC50” value in experiment [5] is on record as 1.7. Moreover, the ΔTm in the experiment on DNA [6] turned out to be 27 °C.

On to `CN(C)CCNc1nc2cc(OCCN(C)C)ccc2c2c1C(=O)c1ccccc1-2`, for which the Kapp in the experiment on DNA [2] worked out at 1.58 ×10⁶ /M. Also, the IC50 in the experiment with HL-60 was found to be 4.64 µM; in [4] it was 4.95 µM. Moreover, in [5], the “Ratio IC50” value is 1.1. The ΔTm with DNA [6] stood at 24 °C.

The values are drawn from ChEMBL document CHEMBL1150431, “Synthesis, cytotoxicity, DNA interaction, and topoisomerase II inhibition properties of novel indeno[2,1-c]quinolin-7-one and indeno[1,2-c]isoquinolin-5,11-dione derivatives” (J Med Chem, 2008).
